Screening data from PubChem.
This is one part of a sample in which hits are shown more often than they occur.
HCT116 PTEN-null: growth suppression of PTEN-null HCT116, primary screen, cell-based, CellTiter-Glo | actives 1.2% (n = 140,000) | viability, % at 10 µM | AID 827, 2007 | HCT116 PTEN-null viability, 60 h; hits give low values;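 active means viability at or below a set limit, 4 SD under the median of all tested compounds, cut at about 3.7% in these data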;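 further: PTEN knockout HCT116 line with beta catenin targeted HCT116 as companion control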
H69AR growth 86K: proliferation blockers of H69AR lung cancer cells, primary screen, cell-based, human, 86K library. viability, % at 10 µM. actives 6% (n = 85,000). H69AR lung tumor viability, ATP luminescence, 72 h; hits give low values;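 active means viability at or below 40%; inactive means viability above 40%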;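 further: multidrug resistant small cell line overexpressing MRP-1 efflux transporter; 100% = mean luminescence of untreated control wells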
Fibroblast inh: antiproliferative effect on LL 47 fibroblasts – human, LL 47 cells, CellTiter-Glo luminescence, primary screen | LL 47 human lung fibroblast viability, ATP luminescence; hits give low values | viability, % at 10 µM | actives 1.1% (n = 85,000) | AID 719, 2007;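 active means viability at or below 50% in the single dose screen; inactive means viability above 50%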;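 further: compound exposure lasted 72 h before the ATP readout; 100% = median luminescence of untreated cell-only wells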
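Signal: luminescent ATP detection, CellTiter-Glo; assay system: LL 47 human lung fibroblasts; input: 1,150 cells/well; incubation: overnight cell rest, 72 h compound treatment at 37 °C; measure: % viability versus median cells-only luminescence; medium: IMEM growth medium with 15% fetal bovine serum; dosing: compound addition at 0.1% DMSO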
HUVEC inhibit: inhibitors of HUVEC proliferation, primary screen, cell-based, 384-well; CellTiter-Glo luminescence, 72 h; hits give low values; actives 1.1% (n = 86,000); viability, % at 10 µM (by protocol);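 active means viability at or below 30%; inactive means viability above 30%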;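 further: 100% = median luminescence of DMSO-only cell control wells on each plate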
HCT116 bCat-KO: primary screen for growth suppressors in beta-catenin knockout HCT116 cells (colon tumor, human) | HCT116 beta-catenin knockout viability, CellTiter-Glo, 60 h; hits give low values | AID 818, 2007 | viability, % at 10 µM | actives 1.5% (n = 140,000);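 active means viability at or under a set limit, the compound median less 4 SD, cut at about 6% in these data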;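 further: 0% = Hyamine 1622 control at 20 µM and 100% = untreated cell control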
The depositor's hits bear a star.

Screening O=C(Nc1ccc(-c2nc3ccccc3o2)cc1)c1ccc(N2C(=O)C3C4C=CC(C4)C3C2=O)cc1 (centres undefined) returned HCT116 PTEN-null 80, H69AR growth 86K 15*, Fibroblast inh 74, HUVEC inhibit 32 and HCT116 bCat-KO 79.
For CCN(CC)P1(=O)OC(c2cc(OC)c(OC)c(OC)c2)=Nc2c1c(C)nn2-c1ccccc1 (centres undefined) the results were HCT116 PTEN-null 101, H69AR growth 86K 28*, Fibroblast inh 83, HUVEC inhibit 89 and HCT116 bCat-KO 93.
For Cc1n[nH]c(C)c1N=Nc1cc(Cl)ccc1Cl the results were HCT116 PTEN-null 84 and HCT116 bCat-KO 104.
CC1CCC2(CC1)NC(CO)(CO)CO2 (centres undefined) was read as HCT116 PTEN-null 99, H69AR growth 86K 93, Fibroblast inh 107, HUVEC inhibit 103 and HCT116 bCat-KO 99.
CC1(C)CC(=O)C=C(NCCN2CCN(C(=O)Nc3ccc(Cl)cc3)CC2)C1 was read as HCT116 PTEN-null 99, H69AR growth 86K 89, Fibroblast inh 98, HUVEC inhibit 96 and HCT116 bCat-KO 98.
`c1ccc(CCN2CCN(c3ncnc4c3cnn4-c3ccccc3)CC2)cc1` gave HCT116 PTEN-null 80, H69AR growth 86K 34*, Fibroblast inh 98, HUVEC inhibit 60 and HCT116 bCat-KO 86.
For COC(=O)c1ccc(-c2ccco2)n1Cc1ccccc1Cl the results were HCT116 PTEN-null 87, H69AR growth 86K 75, Fibroblast inh 94, HUVEC inhibit 100 and HCT116 bCat-KO 91.
For CCOC(=O)c1c(NC(=O)C2COc3ccccc3O2)sc(C(C)=O)c1C (centres undefined) the results were HCT116 PTEN-null 63, H69AR growth 86K 21*, Fibroblast inh 84, HUVEC inhibit 23* and HCT116 bCat-KO 67.
For Cc1cc(C)n(CC(=O)c2ccccc2)c(=O)c1C#N the results were HCT116 PTEN-null 97, H69AR growth 86K 88, Fibroblast inh 106, HUVEC inhibit 95 and HCT116 bCat-KO 88.
COc1ccc2[nH]c(C)c(CCNc3ccc(C(F)(F)F)cc3[N+](=O)[O-])c2c1 was read as HCT116 PTEN-null 62 and HCT116 bCat-KO 73.
`COc1ccc(C(c2nnnn2CS(=O)(=O)c2ccc(C)cc2)N2CCN(Cc3ccccc3)CC2)cc1` (centres undefined) gave H69AR growth 86K 76, Fibroblast inh 89 and HUVEC inhibit 76.
CCSc1nc2sc3c(c2c(=O)[nH]1)CCCC3 was read as HCT116 PTEN-null 96, H69AR growth 86K 80, Fibroblast inh 94, HUVEC inhibit 84 and HCT116 bCat-KO 97.
For Cc1ccccc1OCc1nc(-c2ccc(NC(=O)c3ccco3)cc2)no1 the results were HCT116 PTEN-null 94, H69AR growth 86K 93, Fibroblast inh 94, HUVEC inhibit 70 and HCT116 bCat-KO 87.
For Oc1ccc(-c2n[nH]c(=S)n2-c2ccc3c(c2)OCCO3)cc1 the results were HCT116 PTEN-null 89 and HCT116 bCat-KO 90.
For N/C(Cc1ccc([N+](=O)[O-])cc1)=N\OC(=O)c1ccc2ccccc2c1 the results were HCT116 PTEN-null 78, H69AR growth 86K 66, Fibroblast inh 74, HUVEC inhibit 24* and HCT116 bCat-KO 76.
`CCSc1nccc(-c2nn(-c3ccc(C)cc3)ccc2=O)n1` gave HCT116 PTEN-null 22, H69AR growth 86K 18*, Fibroblast inh 67, HUVEC inhibit 58 and HCT116 bCat-KO 21.
O=C(Cn1cc([N+](=O)[O-])cn1)Nc1nc2ccccc2s1 was read as HCT116 PTEN-null 28 and HCT116 bCat-KO 30.
`N=c1c2c(-c3ccccc3)c(-c3ccccc3)oc2ncn1CCN1CCOCC1` gave HCT116 PTEN-null 24, H69AR growth 86K 42, Fibroblast inh 84, HUVEC inhibit 54 and HCT116 bCat-KO 26.
For Nc1nonc1-c1nc2ccccc2n1Cc1ccccc1 the results were HCT116 PTEN-null 26, H69AR growth 86K 17*, Fibroblast inh 62, HUVEC inhibit 54 and HCT116 bCat-KO 29.
Cc1cc(C(=O)Nc2sc3c(c2C#N)CCCCC3)cs1 was read as HCT116 PTEN-null 76, H69AR growth 86K 102, Fibroblast inh 92, HUVEC inhibit 97 and HCT116 bCat-KO 87.
